Test system: Mycobacterium tuberculosis
Experiment: Antitubercular activity against […] after 7 days by alamar blue assay
Type: functional
Settings: 168 h
Procedure, shortened: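 M. bovis BCG stock, thawed with sonication/ice cycles, diluted to 8 × 10⁴ bacteria per mL in Tween albumin broth (Dubos/OADC). Compounds prepared in PBS (up to 5% DMSO) at double strength, filter-sterilised, serially diluted; tested in triplicate from […] start.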

| SMILES | MIC |
| --- | --- |
| C[C@H](O)[C@@H](O)[C@@H](O)[C@H](O)CNC1CCCCCCCCCCC1 | 680 µM |
| OC[C@@H](O)[C@H](O)[C@H](O)CNC1CCCCCCC1 | > 500 µg/mL |
| OC[C@@H]1NC[C@@H](O)[C@@H]1O | > 3500 µM |
| C=C[C@@H](O)CCN | > 3500 µM |
| CCCCCCCCCCCCCCN [TETRADECYLAMINE] | 140 µM |
| C=C[C@@H](O)[C@@H](O)CNC(c1ccccc1)c1ccccc1 | 1600 µM |
| O=C1OC[C@H]2[C@@H](O)[C@H](O)CN12 | > 3500 µM |
| CCCCCCCCCCCCCCCCN [HEXADECYLAMINE] | 130 µM |
| OC[C@@H]1NCC[C@@H]1O | > 3500 µM |
| C=C[C@@H](O)[C@H](O)CNC[C@@H](O)[C@H](O)C=C | 2000 µM |
| CC[C@@H](CO)NCCN[C@@H](CC)CO [ETHAMBUTOL] | 39 µM |
| C[C@H](O)[C@@H](O)[C@@H](O)[C@H](O)CNC1CCCCCCC1 | > 500 µg/mL |
| NC1CCCCCCCCCCC1 | 680 µM |
| C=C[C@@H](O)[C@H](O)CNCCCCCCCCCCCCCCCC | 21 µM |
| C=C[C@@H](O)[C@H](O)CNC1CCCCCCCCCCC1 | 200 µM |
| OC[C@H]1NC[C@H](O)[C@H]1O | > 3500 µM |
| O=C1OC[C@@H]2[C@H](O)[C@@H](O)CN12 | > 3500 µM |
| OC[C@@H](O)[C@H](O)[C@H](O)CNC1CCCCC1 | > 500 µg/mL |
| C=C[C@@H](O)[C@H](O)CNC(c1ccccc1)c1ccccc1 | 1600 µM |
| C=C[C@@H](O)[C@H](O)CNC12CC3CC(CC(C3)C1)C2 | > 500 µg/mL |
| C=C[C@H](O)[C@@H](O)CNCc1ccccc1 | > 500 µg/mL |

| SMILES | MIC |
| --- | --- |
| C=C[C@@H](O)[C@H](O)CNCc1ccccc1 | > 500 µg/mL |
| O=C1OC[C@H]2[C@@H](O)CCN12 | > 3500 µM |
| C=C[C@@H](O)[C@H](O)CN(C)CCCCCCCCCCCCCCCC | 22 µM |
| OC[C@@H]1NC[C@H](O)[C@@H]1O | > 3500 µM |
| OC[C@@H](O)[C@H](O)[C@H](O)CNC12CC3CC(CC(C3)C1)C2 | > 500 µg/mL |
| C=C[C@H](O)[C@@H](O)CNC(c1ccccc1)c1ccccc1 | 440 µM |
| C=C[C@@H](O)[C@@H](O)CNCCCCCCCC | 940 µM |
| NC(c1ccccc1)c1ccccc1 [AMINODIPHENYLMETHANE] | 1360 µM |
| C=C[C@@H](O)[C@@H](O)CN | > 3500 µM |
| C=C[C@H](O)[C@@H](O)CNCCCCCCCC | 940 µM |
| C=C[C@H](O)[C@@H](O)CN | > 3500 µM |
| OC[C@@H](O)[C@H](O)[C@H](O)CNC1CCCCCCCCCCC1 | 160 µM |
| C[C@H](O)[C@@H](O)[C@@H](O)[C@H](O)CNC1CCCCC1 | > 500 µg/mL |
| C=C[C@H](OC)[C@H](CNC(c1ccccc1)c1ccccc1)OC | 800 µM |
| C=C[C@@H](O)[C@H](O)CNCCCCCCCC | 680 µM |
| C=C[C@@H](O)[C@H](O)CN | > 3500 µM |
| C=C[C@@H](O)[C@H](O)CN(CCCC)CCCC | > 500 µg/mL |
| C=C[C@@H](O)[C@H](O)CNCCCCCCCCCCCCCC | 45 µM |
| C=C[C@@H](O)[C@@H](O)CNCc1ccccc1 | > 500 µg/mL |
| O=C1OC[C@H]2[C@@H](O)[C@@H](O)CN12 | > 3500 µM |
| C[C@H](O)[C@H](O)[C@@H](O)[C@@H](O)CNC1CCCCCCC1 | > 500 µg/mL |

From ChEMBL document CHEMBL3751768, “Synthesis and anti-tuberculosis activity of glycitylamines” (2016)
